Shown are actives, neighbours in structure and some others; about 3.7% of the full set was active somewhere.
KCNK3 block: human KCNK3 channel inhibitors, primary screen, CHO cells, FluxOR thallium flux, B-score; FluxOR fluorescence; stronger effect = lower value; B-score at 10 µM; 340,000 tested, 0.84% active; AID 602410, 2012;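 active means B-score under library mean minus 4 SD, starting fluorescence ratio at most library mean plus 5 SD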;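 further: more negative B-score means stronger inhibition of thallium flux through KCNK3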
Target sequence (O14649 whole entry, looked up): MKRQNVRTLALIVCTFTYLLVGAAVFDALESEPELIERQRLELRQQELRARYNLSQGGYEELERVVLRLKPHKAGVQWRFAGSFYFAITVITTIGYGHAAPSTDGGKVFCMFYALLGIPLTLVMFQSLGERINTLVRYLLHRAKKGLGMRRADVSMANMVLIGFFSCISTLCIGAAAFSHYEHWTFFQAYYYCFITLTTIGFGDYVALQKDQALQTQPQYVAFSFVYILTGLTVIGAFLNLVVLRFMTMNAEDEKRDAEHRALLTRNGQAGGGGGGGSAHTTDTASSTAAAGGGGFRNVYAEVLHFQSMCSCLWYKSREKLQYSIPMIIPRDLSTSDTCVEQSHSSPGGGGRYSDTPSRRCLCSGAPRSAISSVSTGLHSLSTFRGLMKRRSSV
KCNQ1 act: potentiators or activators of KCNQ1 channel, primary screen, cell-based, thallium flux, high-throughput; 310,000 tested, 0.35% active; B-score at 10 µM; CHO-K1 KCNQ1, thallium flux FluxOR fluorescence; stronger effect = higher value; Potassium voltage-gated channel subfamily KQT member 1 (Homo sapiens), P51787;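 active means fluorescence ratio B-score, a plate-corrected score, at least three library SD, with initial intensity B-score within 5 SD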
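Test system: CHO-K1 cells stably expressing KCNQ1 / Medium: assay buffer / Also added: depolarizing K+/Tl+ stimulus, K2SO4 and Tl2SO4 each 12.5 mM in 5x stock / Incubation: 90 min dye loading and 20 min compound exposure, both at room temperature / Signal: thallium influx via FluxOR fluorescence, kinetic imaging / Evaluation: B score of baseline-normalized fluorescence ratio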
hERG protect: hERG rescue from dofetilide block, primary screen, cell-based, CHO-hERG, FluxOR thallium flux, dofetilide IC70; dofetilide IC70 present; activation (rescue from dofetilide block), less the hit threshold, % at 10 µM; 310,000 tested, 0.51% active; AID 1511, 2009;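 active means activation above the mean of controls blocked by dofetilide plus 5 SD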;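 further: thallium influx through hERG after potassium depolarization seen as dye fluorescence rise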
KCNQ1 block: inhibitors of human KCNQ1 channel, primary screen, cell-based, thallium flux, high-throughput; Potassium voltage-gated channel subfamily KQT member 1 (Homo sapiens), P51787; CHO-K1 KCNQ1, FluxOR thallium flux fluorescence; stronger effect = higher value; B-score at 10 µM; 310,000 tested, 1.3% active; AID 2642, 2010;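 active means compounds whose thallium flux B-score, printed positive for inhibition, exceeds three library SD while starting fluorescence stays within three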;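 further: channel opened by potassium depolarization with thallium stimulus after 20 min compound exposure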
KCNK9 block: KCNK9 potassium channel inhibitors, primary screen, HEK293 cells, thallium flux; Potassium channel subfamily K member 9 (Homo sapiens), Q9NPC2; FluxOR thallium flux fluorescence; stronger effect = lower value; B-score at 10 µM; 310,000 tested, 1.2% active;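 active means ratio B-score over 3 SD below the library mean, with starting fluorescence within 5 SD of its mean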;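 further: negative B-score means less thallium flux so channel inhibition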
Kir21 inh: inhibitors of mouse Kir2.1 inward-rectifier potassium channel; Inward rectifier potassium channel 2 (Mus musculus), P35561; HEK293-Kir2.1, FluxOR thallium flux fluorescence; stronger effect = lower value; AID 1672, 2009; B-score at 10 µM; 310,000 tested, 0.85% active;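 active means fluorescence ratio B-score at or below minus 3 SD of library scores, with starting-brightness B-score within 2 SD, cut at about -4.2 in these data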;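 further: channel flux triggered by added potassium and thallium sulfate stimulus; B-score of peak minus minimum fluorescence over baseline after thallium stimulus; more negative B-score means stronger Kir2.1 block with less thallium influx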
KCNK9 inh conf: KCNK9 potassium channel inhibitors, confirmation, HEK293 cells, thallium flux, duplicate. shares compounds with KCNK9 block. FluxOR thallium flux fluorescence. 4,900 tested, 43% active. inhibition, % at 10 µM;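 active means thallium signal inhibited by more than 5 SD of the compound-free buffer control wells, on both duplicate plates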
Kir2-1 spec: mouse Kir2.1 channel inhibition, confirmation, selectivity assay for KCNK9 modulator project, cell-based, HEK293, thallium flux | shares compounds with KCNK9 block | Kir2.1 cells, FluxOR thallium flux fluorescence | inhibition, % at 10 µM | 4,900 tested, 4% active;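 active means thallium signal drop more than 5 SD beyond the mean of the no-compound control wells, seen in both duplicate plates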;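 further: signal is fluorescence rise after thallium addition divided by baseline fluorescence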
HEK293 Tl ctr: thallium flux in non-induced HEK293 cells, confirmation, counter-screen for KCNK9 inhibitor project, cell-based, second counter screen, non-induced KCNK9-HEK293 | inhibition, % at 10 µM | 4,900 tested, 40% active | shares compounds with KCNK9 block | FluxOR thallium flux;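 active means thallium signal drop beyond 5 SD of the untreated control mean, on both duplicate plates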
Of the large screens only hits and unclear results are named; the others gave an inactive call (follow-up assays come after a bar, where shown).

CCOC(=O)c1nn(-c2ccccc2F)c(-c2ccccc2)c1C(=O)c1ccccc1	KCNK9 block -11 | KCNK9 inh conf 56% | Kir2-1 spec inactive | HEK293 Tl ctr inactive
CC(=O)c1ccc2c(c1)N(CCCN1CCC(CCO)CC1)c1ccccc1S2	none (no result: KCNQ1 act, hERG protect, KCNQ1 block, KCNK9 block, Kir21 inh)
Cc1ccc(SCCNC(=O)/C=C/c2cccc([N+](=O)[O-])c2)cc1	none | KCNK9 inh conf inactive | Kir2-1 spec inactive | HEK293 Tl ctr inactive
O=C(COc1ccc(Cl)cc1Cl)NCC1(N2CCOCC2)CCCCC1	none (no result: KCNQ1 act, hERG protect, KCNQ1 block, KCNK9 block, Kir21 inh)
CC1=C(C(=O)OCc2ccccc2)C(c2ccccc2Cl)NC(=O)N1C (stereo unspecified)	none
Cc1csc(NC(=O)c2ccc(Cn3nc(C)c(Br)c3C)o2)n1	none
CCn1cc(C2=NC(C)(C)CO2)c2ccccc21	none | KCNK9 inh conf inactive | Kir2-1 spec inactive | HEK293 Tl ctr inactive
CCOC(=O)/C(=N/Nc1ccccc1)N1CCCc2ccccc21	none
CCOc1ccccc1-n1nnnc1SCC(=O)N1CCCC1=O	none (no result: KCNQ1 act, hERG protect, KCNQ1 block, KCNK9 block, Kir21 inh)
COc1ccccc1N1CCN(C2CCCN(S(=O)(=O)c3cccc(Cl)c3)C2)CC1 (stereo unspecified)	none | KCNK9 inh conf inactive | Kir2-1 spec inactive | HEK293 Tl ctr inactive
COCCCNc1nc2ccccc2nc1NS(=O)(=O)c1cc(Cl)ccc1Cl	none
COc1cccc(NC(=O)c2ccco2)c1	none
CCn1nc(C)c(CNC(=O)C2CCC(=O)N(Cc3ccc(Cl)cc3)C2)c1C (stereo unspecified)	none
O=[N+]([O-])c1ccc(Cl)cc1CNc1ccc(F)c(F)c1	KCNK9 block -8.5 | KCNK9 inh conf 33% | Kir2-1 spec inactive | HEK293 Tl ctr 27%
COc1cc(OC)cc(C(=O)NCC(=O)OCC(=O)c2cc(C)n(Cc3ccco3)c2C)c1	none
COc1ccc(CN(C)CC2CCCN(CCc3ccc(Cl)cc3)C2)cc1OC (stereo unspecified)	none
CC(=O)c1cc(Cl)ccc1OCc1cccc(S(=O)(=O)N2CCOCC2)c1	none
COc1ccccc1C1CCN(Cc2ccc3ccccc3c2)CC1	none | KCNK9 inh conf inactive | Kir2-1 spec 28% | HEK293 Tl ctr inactive
c1coc(C2Nc3cccc4cccc(c34)N2)c1	none (no result: KCNK3 block)
O=[N+]([O-])c1cc(S(=O)(=O)C(F)(F)F)ccc1N1CCN(c2ccccc2)CC1	KCNK9 block -8.3 | KCNK9 inh conf inactive | Kir2-1 spec inactive | HEK293 Tl ctr 35%
CC1(C)CC(=O)C2=C(C1)NC(SCC(=O)Nc1ccccc1)=C(C#N)C2c1ccco1 (stereo unspecified)	none
CCN(CC)c1ccc(/C=N/OCC(=O)N2CCCc3ccccc32)cc1	none | KCNK9 inh conf inactive | Kir2-1 spec inactive | HEK293 Tl ctr inactive
COc1ccc2c(c1)C(SCC(=O)NCCc1ccccc1)CC(C)(C)O2 (stereo unspecified)	none | KCNK9 inh conf inactive | Kir2-1 spec inactive | HEK293 Tl ctr inactive
O=S(=O)(c1cnc[nH]1)N1CCN(C(c2ccc(F)cc2)c2ccc(F)cc2)CC1	none
CC(C)(C)c1cc(CN2CCN(CCO)CC2)cc(C(C)(C)C)c1O	none
O=C(N[C@@H](Cc1ccc(Br)cc1)C(=O)O)OCC1c2ccccc2-c2ccccc21	none | KCNK9 inh conf inactive | Kir2-1 spec inactive | HEK293 Tl ctr inactive
Cc1ccc(C)c(NS(=O)(=O)c2cc(C(=O)N3CCc4ccccc4C3)ccc2Cl)c1	KCNK9 block -17 | KCNK9 inh conf 57% | Kir2-1 spec inactive | HEK293 Tl ctr 36%
Cc1ccc(OCC(=O)Nc2ccccc2C(=O)N2CCCC2)cc1	none
CCN(c1ccccc1)c1ncnc2c1cnn2-c1ccccc1	none | KCNK9 inh conf inactive | Kir2-1 spec inactive | HEK293 Tl ctr inactive
CCN(CC)S(=O)(=O)c1cc(OC)ccc1N=Nc1ccc(O)c2ncccc12	hERG protect 17 | KCNK9 inh conf inactive | Kir2-1 spec inactive | HEK293 Tl ctr inactive
N/C(=N\OC(=O)Cc1ccccc1)c1cccnc1	none
Cc1cc(C)c(C(=O)C(C)OC(=O)c2ccc(Cl)nc2)cc1C (stereo unspecified)	none | KCNK9 inh conf inactive | Kir2-1 spec inactive | HEK293 Tl ctr inactive
CCOC(=O)C1=C(CC)Nc2ccccc2N=C1NC(=O)c1oc2ccccc2c1C	KCNK9 block -11 | KCNK9 inh conf 35% | Kir2-1 spec inactive | HEK293 Tl ctr 27%
COc1cc2ccc(=O)oc2c(CC=C(C)C)c1OC	none
CCOc1ccc(C(c2nnnn2C(C)(C)C)N2CCN(C(=O)c3ccco3)CC2)cc1 (stereo unspecified)	none
COc1cc(CN(C)C(C)C(=O)Nc2ccc([N+](=O)[O-])cc2Cl)ccc1OC(F)F (stereo unspecified)	none
Cc1cc2c(=O)n(CC(=O)NCC(=O)N3CCN(Cc4ccccc4)CC3)cnc2s1	KCNK9 block -11 | KCNK9 inh conf inactive | Kir2-1 spec inactive | HEK293 Tl ctr inactive
Cn1c(CCn2ccccc2=O)nc2cc(NC(=O)COc3ccccc3)ccc21	none
O=C(CCc1nnc2ccc(N3CCOCC3)nn12)Nc1ccc(F)cc1F	none
CC(=O)Nc1ccc(OCCOc2ccc([N+](=O)[O-])cc2)cc1	none
CC(C)NC(=O)c1ccc(C(C)C)cc1	none

Bioassay records from PubChem.
